From the array DNA melting data of Ke et al. (doi:10.1101/2024.01.08.574731) come the findings set out here.

Data set [1] can be described thus: melting temperature; fluorescence melt of hairpins on a sequencing array, two-state fit, raised by 9.35 °C to match UV melts. The settings on record: sodium 0.088 M. The method in brief:
(§1)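 On a sequenced MiSeq flow cell, library hairpins with annealed Cy3 and quencher oligos were imaged for Cy3 fluorescence in 2.5 °C steps up to 60 °C, in 50 mM Na-HEPES pH 8.0, 25 mM NaCl. Normalisation used pre-quench Cy3 and control constructs. Bootstrapped two-state fits gave melting temperature and folding enthalpy, combined by inverse variance across four replicates and with fitted temperatures raised by 9.35 °C to match UV melts.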

Data set [2] in a line: folding enthalpy; higher = less favourable; fluorescence melt of hairpins on a sequencing array, two-state fit. Particulars: sodium 0.088 M. The method in brief: as §1

For the sequence GCGATGAGTCGC ((((....)))), in data set [1], the Tm turned out to be 54.8 °C. Also, the folding enthalpy in data set [2] was -30.5 kcal/mol.
For GCTTAGCGAAAGCGACGC ((.(.((....)).).)), in that order: 53.2 °C and -18.2 kcal/mol.
For GTTGACGAAAGTCTAAAC ((((((....)))..))), in that order: 30.4 °C and -12.8 kcal/mol.
For GAAACCGAAAGGTTTTTC ((((((....)))..))), in that order: 48.8 °C and -15.6 kcal/mol.
Take GGCCAACCGAAAGGTGCC (((..(((....)))))): in data set [1], the Tm came to 50.4 °C. For the same sequence, the folding enthalpy in data set [2] is -23.8 kcal/mol.
For GTGACACGAAAGTGCCAC (((.(((....))).))), in that order: 56.3 °C and -40.1 kcal/mol.
In the case of GGCCAAGGAAACTTAGCC (((.(((....))).))), the Tm in data set [1] was found to be 36.3 °C. Also, the folding enthalpy in data set [2] was -24.7 kcal/mol.
Taken in the same sequence, the figures for GAAAGCGAAAGCTGCTTC ((((((....)))..))) were 42.9 °C and -19.4 kcal/mol.
Taken in the same sequence, the figures for GGTGAAGGAAACTTCGCC ((.((((....)))).)) were 52.6 °C and -45.2 kcal/mol.
Take CGAGTCCGGAAACGGTCG (((..(((....)))))): in data set [1], the Tm is 42.4 °C. Besides, the folding enthalpy in data set [2] is -12.3 kcal/mol.
As for GTACGGCGAAAGCCCTAC (((.(((....))).))), the Tm in data set [1] stood at 35.9 °C. Further, the folding enthalpy in data set [2] was -12.5 kcal/mol.
Taken in the same sequence, the figures for GATCACATGCGTGATC ((((((....)))))) were 57.8 °C and -38.4 kcal/mol.
Taken in the same sequence, the figures for GCACCCGAAAGGGGTTGC ((((((....)))..))) were 52.3 °C and -15.4 kcal/mol.
Consider GCCGTGCGAAAGCGCCGC ((.(.((....)).).)), for which the Tm in data set [1] came to 50 °C. Besides, the folding enthalpy in data set [2] was -14.4 kcal/mol.
Taken in the same sequence, the figures for GTCGGCGGAAACGTCGAC ((((.((....)).)))) were 62 °C and -51.5 kcal/mol.
Taken in the same sequence, the figures for CGCACGGAAACGTAGGCG ((((((....)))..))) were 46.3 °C and -30.6 kcal/mol.
For GCGTCGCGAAAGCCAAGC ((.(.((....)).).)), in that order: 48.1 °C and -20.1 kcal/mol.
For GTCAGTGGAAACATTGAC ((((.((....)).)))), the Tm in data set [1] amounted to 45.3 °C. Besides, the folding enthalpy in data set [2] was -29.2 kcal/mol.
Regarding GGCCGTGGAAACACGACC ((.((((....)))).)), the Tm in data set [1] was 55 °C. Besides, the folding enthalpy in data set [2] was -36.2 kcal/mol.
Taken in the same sequence, the figures for GTGCGAGGAAACTCGCGC (.(((((....))))).) were 66.2 °C and -18.2 kcal/mol.
For GTTCGAGGAAACTCGAGC (.(((((....))))).), in that order: 49.8 °C and -21.7 kcal/mol.
Taken in the same sequence, the figures for CGGCCCGGAAACGGTCCG (((.(((....))).))) were 55.3 °C and -45.1 kcal/mol.
Consider GATCAGTTGGCTGATC ((((((....)))))), for which the Tm in data set [1] was determined as 54.3 °C. In addition, the folding enthalpy in data set [2] was -43 kcal/mol.
Consider CGGGGGCGGAAACGCCCG (((..(((....)))))), for which the Tm in data set [1] came to 52.2 °C. The folding enthalpy in data set [2] was -6.12 kcal/mol.
GAGCTTGGAAACGAGCTC (((((.(....).))))): in data set [1], the Tm turned out to be 53.4 °C. Also, in data set [2], the folding enthalpy is -45.1 kcal/mol.
For GCACTTGGAAACAAGCGC ((.((((....)))).)), in that order: 49.5 °C and -45 kcal/mol.
For GTTGTGGGAAACTACGAC ((.((.(....).)).)), in that order: 33.8 °C and -14.3 kcal/mol.
For GGCTGCGAAAGCACGGCC ((((((....)))..))), in that order: 53.5 °C and -23.4 kcal/mol.
Turning to GTTCCCGGAAACAGGAAC (((((.(....).))))), the Tm in data set [1] came to 39.5 °C. Also, the folding enthalpy in data set [2] is -32.5 kcal/mol.
Consider GATCCTAACGAGGATC ((((((....)))))), for which the Tm in data set [1] amounted to 50.6 °C. For the same sequence, the folding enthalpy in data set [2] is -44.8 kcal/mol.
Turning to GGACAAGGAAACTTGCCC ((.((((....)))).)), in data set [1], the Tm came out at 43 °C. In addition, in data set [2], the folding enthalpy is -20.3 kcal/mol.
For GTACAGCGAAAGCTTAC (((.(((....)))))), in that order: 38.1 °C and -13.1 kcal/mol.
Taken in the same sequence, the figures for GATCCTCTAAAGGATC ((((((....)))))) were 52.4 °C and -39.3 kcal/mol.
For CGTCTGAAAAGACG (((((....))))), in that order: 55.2 °C and -29.4 kcal/mol.
GCAGCGCGAAAGCGGGGC ((..(((....)))..)): in data set [1], the Tm turned out to be 67.2 °C. The folding enthalpy in data set [2] is -28 kcal/mol.
For GGTGTGCGAAAGCATACC (((.(((....))).))), in that order: 63.6 °C and -38.4 kcal/mol.
Taken in the same sequence, the figures for GGGGTGGGAAACCATCCC (((.(((....))).))) were 56.6 °C and -41.7 kcal/mol.
Take GAGTTACGAAAGTACCTC (((.(((....))).))): the Tm in data set [1] is 40.3 °C. The folding enthalpy in data set [2] is -24.6 kcal/mol.
Taken in the same sequence, the figures for CGACCGGAAACGGTGTCG ((((((....)))..))) were 43 °C and -14.8 kcal/mol.
For GCAACGCGAAAGCGGAGC ((..(((....)))..)), in that order: 63.9 °C and -24.5 kcal/mol.
Taken in the same sequence, the figures for GATCGGAGAGCCGATC ((((((....)))))) were 54.8 °C and -30.3 kcal/mol.
For GATCACGCCGGTGATC ((((((....)))))), the Tm in data set [1] was 60.7 °C. Besides, in data set [2], the folding enthalpy is -38.7 kcal/mol.
With GATCGAGGAAACTCGACC (.(((((....))))).), in data set [1], the Tm stood at 41.4 °C. Also, the folding enthalpy in data set [2] is -14.8 kcal/mol.
For GATCTAAGGCTAGATC ((((((....)))))), in that order: 38.8 °C and -25.3 kcal/mol.
For GCTAGGGGAAACCTTGGC ((.(.((....)).).)), in that order: 34.4 °C and -23.8 kcal/mol.
Taken in the same sequence, the figures for GGCAGAACGAAAGTTGCC (((..(((....)))))) were 50.9 °C and -27.2 kcal/mol.
In the case of GATCGGCCAGCCGATC ((((((....)))))), the Tm in data set [1] turned out to be 65.9 °C. For the same sequence, the folding enthalpy in data set [2] is -36.8 kcal/mol.
Taken in the same sequence, the figures for GATAACGGAAACGTTGTC ((.((((....)))).)) were 45.8 °C and -28 kcal/mol.
Taken in the same sequence, the figures for TGGAGGAAACTCCA (((((....))))) were 46 °C and -17.4 kcal/mol.
Taken in the same sequence, the figures for GGTGGCCGAAAGGCGACC (((.(((....))).))) were 66.2 °C and -30.2 kcal/mol.
Take GGTGGCCGAAAGGCAACC (((.(((....))).))): the Tm in data set [1] came out at 66.5 °C. Further, the folding enthalpy in data set [2] is -28.1 kcal/mol.
For GATCTCCCCAGAGATC ((((((....)))))), in that order: 55.7 °C and -42.9 kcal/mol.
Taken in the same sequence, the figures for GATCTTAAGTAAGATC ((((((....)))))) were 42.8 °C and -25.5 kcal/mol.
Taken in the same sequence, the figures for GGCCGCGAAAGCGTGGCC ((((((....)))..))) were 69.2 °C and -22.8 kcal/mol.
Regarding GCACCTGGAAACAAGTGC ((((.((....)).)))), the Tm in data set [1] is 41.1 °C. In addition, the folding enthalpy in data set [2] is -27.4 kcal/mol.
As to GATCCTCGCAAGGATC ((((((....)))))), the Tm in data set [1] came to 54.8 °C. In addition, the folding enthalpy in data set [2] was -32.6 kcal/mol.
Taken in the same sequence, the figures for GAGGATGGAAACACCCTC ((((.((....)).)))) were 38.1 °C and -32.6 kcal/mol.
Taken in the same sequence, the figures for GATCCGGCGTCGGATC ((((((....)))))) were 58.2 °C and -45.3 kcal/mol.
For GTTGGACGAAAGTCAAC (((.(((....)))))), in that order: 48.6 °C and -17.5 kcal/mol.
For the sequence GATCCACTTCTGGATC ((((((....)))))), the Tm in data set [1] stood at 50.2 °C. For the same sequence, in data set [2], the folding enthalpy was -34.8 kcal/mol.
For GGCCAGGGAAACCCGACC ((.(.((....)).).)), in that order: 32.5 °C and -11.9 kcal/mol.
Taken in the same sequence, the figures for GCAGTGCGAAAGCCCTGC ((((.((....)).)))) were 61.8 °C and -32.8 kcal/mol.
Taken in the same sequence, the figures for GGGTGGGGAAACCCGTCC ((..(((....)))..)) were 48.8 °C and -19 kcal/mol.
GACGGCGGAAACACCGTC (((((.(....).))))): in data set [1], the Tm amounted to 54 °C. Besides, the folding enthalpy in data set [2] is -42.4 kcal/mol.
Taken in the same sequence, the figures for GTAACTGGAAACAGCTAC (((.(((....))).))) were 34.2 °C and -30.1 kcal/mol.
GATCCCGCATGGGATC ((((((....)))))): the Tm in data set [1] was 68 °C. Further, the folding enthalpy in data set [2] is -32.9 kcal/mol.
Regarding GATTCGGAAACGAATC ((((((....)))))), the Tm in data set [1] turned out to be 58.6 °C. For the same sequence, the folding enthalpy in data set [2] was -32.2 kcal/mol.
As to GCCGCCCCGAAAGGGGGC (((..(((....)))))), in data set [1], the Tm turned out to be 67.5 °C. Besides, in data set [2], the folding enthalpy is -6.87 kcal/mol.
For GATCCCAAAAGGGATC ((((((....)))))), in that order: 59.3 °C and -27.9 kcal/mol.
Regarding GATCTAGACGTAGATC ((((((....)))))), in data set [1], the Tm worked out at 44.8 °C. In data set [2], the folding enthalpy is -38.9 kcal/mol.
On to GGTCAGCGAAAGCTAACC (((.(((....))).))), for which the Tm in data set [1] came out at 46.7 °C. Also, the folding enthalpy in data set [2] is -25.6 kcal/mol.
For GTGGCCGAAAGGCCCCAC ((((((....)))..))), in that order: 38.1 °C and -5.99 kcal/mol.
In the case of GCTTACCGAAAGGTGAGC (((.(((....))).))), in data set [1], the Tm was determined as 58.6 °C. Further, the folding enthalpy in data set [2] was -40.5 kcal/mol.
For GTCCTCGAAAGAGAGGAC ((((((....)))..))), in that order: 52.9 °C and -30.2 kcal/mol.
